Data from ChEMBL document CHEMBL2375313, “Synthesis, in vitro antitumor evaluation and DNA-binding study of novel tetrahydroquinolines and some derived tricyclic and tetracyclic ring systems” (Eur J Med Chem, 2013).

Assays:
Assay type in all cases: functional
MCF7 = assay: Cytotoxicity against human MCF7 cells assessed as growth inhibition at 10 uM after 48 hrs by sulphorhodamine B assay; conditions: MCF7, 48 h, read-out: GI
In short: (§1)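 NCI-60 one-dose screen per the NCI Drug Evaluation Branch protocol. Cells given a single 10 µM concentration with 48 h continuous exposure. Growth estimated by sulphorhodamine B protein assay. Result expressed as percentage growth inhibition relative to untreated growth.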

A549 = assay: Cytotoxicity against human A549 cells assessed as growth inhibition at 10 uM after 48 hrs by sulphorhodamine B assay; conditions: A549, 48 h, read-out: GI; in short: as §1
SK-MEL-5 = assay: Cytotoxicity against human SK-MEL-5 cells assessed as growth inhibition at 10 uM after 48 hrs by sulphorhodamine B assay; conditions: SK-MEL-5, 48 h, read-out: GI; in short: as §1
NCI-H522 = assay: Cytotoxicity against human NCI-H522 cells assessed as growth inhibition at 10 uM after 48 hrs by sulphorhodamine B assay; conditions: NCI-H522, 48 h, read-out: GI; in short: as §1
CAKI-1 = assay: Cytotoxicity against human Caki1 cells assessed as growth inhibition at 10 uM after 48 hrs by sulphorhodamine B assay; conditions: CAKI-1, 48 h, read-out: GI; in short: as §1
T47D = assay: Cytotoxicity against human T47D cells assessed as growth inhibition at 10 uM after 48 hrs by sulphorhodamine B assay; conditions: read-out: GI; in short: as §1
HCT-15 = assay: Cytotoxicity against human HCT15 cells assessed as growth inhibition at 10 uM after 48 hrs by sulphorhodamine B assay; conditions: HCT-15, 48 h, read-out: GI; in short: as §1
NCI/ADR-RES = assay: Cytotoxicity against human NCI/ADR-RES cells assessed as growth inhibition at 10 uM after 48 hrs by sulphorhodamine B assay; conditions: read-out: GI; in short: as §1
MDA-MB-435 = assay: Cytotoxicity against human MDA-MB-435 cells assessed as growth inhibition at 10 uM after 48 hrs by sulphorhodamine B assay; conditions: MDA-MB-435, 48 h, read-out: GI; in short: as §1
SF-295 = assay: Cytotoxicity against human SF295 cells assessed as growth inhibition at 10 uM after 48 hrs by sulphorhodamine B assay; conditions: SF-295, 48 h, read-out: GI; in short: as §1
[1] = Cytotoxicity against human EKVX cells assessed as growth inhibition at 10 uM after 48 hrs by sulphorhodamine B assay; conditions: read-out: GI; in short: as §1
OVCAR-5 = assay: Cytotoxicity against human OVCAR5 cells assessed as growth inhibition at 10 uM after 48 hrs by sulphorhodamine B assay; conditions: OVCAR-5, 48 h, read-out: GI; in short: as §1
DU-145 = assay: Cytotoxicity against human DU145 cells assessed as growth inhibition at 10 uM after 48 hrs by sulphorhodamine B assay; conditions: DU-145, 48 h, read-out: GI; in short: as §1
HCT-116 = assay: Cytotoxicity against human HCT116 cells assessed as growth inhibition at 10 uM after 48 hrs by sulphorhodamine B assay; conditions: HCT-116, 48 h, read-out: GI; in short: as §1
RXF 393 = assay: Cytotoxicity against human RXF393 cells assessed as growth inhibition at 10 uM after 48 hrs by sulphorhodamine B assay; conditions: RXF 393, 48 h, read-out: GI; in short: as §1
Hs-578T = assay: Cytotoxicity against human Hs578T cells assessed as growth inhibition at 10 uM after 48 hrs by sulphorhodamine B assay; conditions: read-out: GI; in short: as §1
UACC-62 = assay: Cytotoxicity against human UACC62 cells assessed as growth inhibition at 10 uM after 48 hrs by sulphorhodamine B assay; conditions: UACC-62, 48 h, read-out: GI; in short: as §1
HL-60(TB) = assay: Cytotoxicity against human HL-60(TB) cells assessed as growth inhibition at 10 uM after 48 hrs by sulphorhodamine B assay; conditions: HL-60, 48 h, read-out: GI
In short: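 NCI-60 one-dose primary screen run to the Drug Evaluation Branch protocol. Cells are exposed to a single 10 µM concentration for 48 h continuously, and growth is read by SRB protein assay. Data are reported as percent growth of treated cells, expressed as % growth inhibition.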

SF-268 = assay: Cytotoxicity against human SF268 cells assessed as growth inhibition at 10 uM after 48 hrs by sulphorhodamine B assay; conditions: SF-268, 48 h, read-out: GI; in short: as §1
SNB-19 = assay: Cytotoxicity against human SNB19 cells assessed as growth inhibition at 10 uM after 48 hrs by sulphorhodamine B assay; conditions: SNB-19, 48 h, read-out: GI; in short: as §1
A498 = assay: Cytotoxicity against human A498 cells assessed as growth inhibition at 10 uM after 48 hrs by sulphorhodamine B assay; conditions: A498, 48 h, read-out: GI; in short: as §1
SK-OV-3 = assay: Cytotoxicity against human SKOV3 cells assessed as growth inhibition at 10 uM after 48 hrs by sulphorhodamine B assay; conditions: SK-OV-3, 48 h, read-out: GI; in short: as §1
NCI-H23 = assay: Cytotoxicity against human NCI-H23 cells assessed as growth inhibition at 10 uM after 48 hrs by sulphorhodamine B assay; conditions: NCI-H23, 48 h, read-out: GI; in short: as §1
ACHN = assay: Cytotoxicity against human ACHN cells assessed as growth inhibition at 10 uM after 48 hrs by sulphorhodamine B assay; conditions: read-out: GI; in short: as §1
U-251 = assay: Cytotoxicity against human U251 cells assessed as growth inhibition at 10 uM after 48 hrs by sulphorhodamine B assay; conditions: U-251, 48 h, read-out: GI; in short: as §1
OVCAR-4 = assay: Cytotoxicity against human OVCAR4 cells assessed as growth inhibition at 10 uM after 48 hrs by sulphorhodamine B assay; conditions: OVCAR-4, 48 h, read-out: GI; in short: as §1
SNB-75 = assay: Cytotoxicity against human SNB75 cells assessed as growth inhibition at 10 uM after 48 hrs by sulphorhodamine B assay; conditions: SNB-75, 48 h, read-out: GI; in short: as §1
HOP-92 = assay: Cytotoxicity against human HOP92 cells assessed as growth inhibition at 10 uM after 48 hrs by sulphorhodamine B assay; conditions: HOP-92, 48 h, read-out: GI; in short: as §1
UO-31 = assay: Cytotoxicity against human UO31 cells assessed as growth inhibition at 10 uM after 48 hrs by sulphorhodamine B assay; conditions: UO-31, 48 h, read-out: GI; in short: as §1
LOX IMVI = assay: Cytotoxicity against human LOXIMVI cells assessed as growth inhibition at 10 uM after 48 hrs by sulphorhodamine B assay; conditions: read-out: GI; in short: as §1
SR = assay: Cytotoxicity against human SR cells assessed as growth inhibition at 10 uM after 48 hrs by sulphorhodamine B assay; conditions: read-out: GI; in short: as §1
HT-29 = assay: Cytotoxicity against human HT-29 cells assessed as growth inhibition at 10 uM after 48 hrs by sulphorhodamine B assay; conditions: HT-29, 48 h, read-out: GI; in short: as §1
MDA-MB-468 = assay: Cytotoxicity against human MDA-MB-468 cells assessed as growth inhibition at 10 uM after 48 hrs by sulphorhodamine B assay; conditions: MDA-MB-468, 48 h, read-out: GI; in short: as §1
CCRF-CEM = assay: Cytotoxicity against human CCRF-CEM cells assessed as growth inhibition at 10 uM after 48 hrs by sulphorhodamine B assay; conditions: read-out: GI; in short: as §1
K562 = assay: Cytotoxicity against human K562 cells assessed as growth inhibition at 10 uM after 48 hrs by sulphorhodamine B assay; conditions: K562, 48 h, read-out: GI; in short: as §1
M14 = assay: Cytotoxicity against human M14 cells assessed as growth inhibition at 10 uM after 48 hrs by sulphorhodamine B assay; conditions: M14, 48 h, read-out: GI; in short: as §1
MOLT-4 = assay: Cytotoxicity against human MOLT4 cells assessed as growth inhibition at 10 uM after 48 hrs by sulphorhodamine B assay; conditions: MOLT-4, 48 h, read-out: GI; in short: as §1
RPMI-8226 = assay: Cytotoxicity against human RPMI8226 cells assessed as growth inhibition at 10 uM after 48 hrs by sulphorhodamine B assay; conditions: RPMI-8226, 48 h, read-out: GI; in short: as §1
IGROV-1 = assay: Cytotoxicity against human IGROV1 cells assessed as growth inhibition at 10 uM after 48 hrs by sulphorhodamine B assay; conditions: IGROV-1, 48 h, read-out: GI; in short: as §1
PC-3 = assay: Cytotoxicity against human PC3 cells assessed as growth inhibition at 10 uM after 48 hrs by sulphorhodamine B assay; conditions: PC-3, 48 h, read-out: GI; in short: as §1
SK-MEL-2 = assay: Cytotoxicity against human SK-MEL-2 cells assessed as growth inhibition at 10 uM after 48 hrs by sulphorhodamine B assay; conditions: SK-MEL-2, 48 h, read-out: GI; in short: as §1

CC1CCCc2c1nc(N)c(C#N)c2-c1ccc(Cl)cc1 (configuration not stated)
inhibition of growth at 10 µM (MCF7): 31.5%
inhibition of growth at 10 µM (A549): < 10%
inhibition of growth at 10 µM (SK-MEL-5): < 10%
inhibition of growth at 10 µM (NCI-H522): < 10%
inhibition of growth at 10 µM (CAKI-1): < 10%
inhibition of growth at 10 µM (T47D): 17.2%
inhibition of growth at 10 µM (HCT-15): < 10%
inhibition of growth at 10 µM (NCI/ADR-RES): < 10%
inhibition of growth at 10 µM (MDA-MB-435): < 10%
inhibition of growth at 10 µM (SF-295): < 10%
inhibition of growth at 10 µM [1]: 39.5%
inhibition of growth at 10 µM (OVCAR-5): < 10%
inhibition of growth at 10 µM (DU-145): < 10%
inhibition of growth at 10 µM (HCT-116): < 10%
inhibition of growth at 10 µM (RXF 393): < 10%
inhibition of growth at 10 µM (Hs-578T): 25%
inhibition of growth at 10 µM (UACC-62): 24.2%
inhibition of growth at 10 µM (HL-60(TB)): < 10%
inhibition of growth at 10 µM (SF-268): 11.3%
inhibition of growth at 10 µM (SNB-19): 20.5%
inhibition of growth at 10 µM (A498): 21.7%
inhibition of growth at 10 µM (SK-OV-3): < 10%
inhibition of growth at 10 µM (NCI-H23): < 10%
inhibition of growth at 10 µM (ACHN): < 10%
inhibition of growth at 10 µM (U-251): < 10%
inhibition of growth at 10 µM (OVCAR-4): 10.1%
inhibition of growth at 10 µM (SNB-75): 26.8%
inhibition of growth at 10 µM (HOP-92): 10%
inhibition of growth at 10 µM (UO-31): < 10%
inhibition of growth at 10 µM (LOX IMVI): < 10%
inhibition of growth at 10 µM (SR): < 10%
inhibition of growth at 10 µM (HT-29): < 10%
inhibition of growth at 10 µM (MDA-MB-468): 36.5%
inhibition of growth at 10 µM (CCRF-CEM): 13.3%
inhibition of growth at 10 µM (K562): 11.8%
inhibition of growth at 10 µM (M14): < 10%
inhibition of growth at 10 µM (MOLT-4): < 10%
inhibition of growth at 10 µM (RPMI-8226): 18.2%
inhibition of growth at 10 µM (IGROV-1): < 10%
inhibition of growth at 10 µM (PC-3): < 10%
inhibition of growth at 10 µM (SK-MEL-2): 15%

CC1CCCc2c1nc1ncnc(N)c1c2-c1ccc(Cl)cc1 (configuration not stated)
inhibition of growth at 10 µM (MCF7): < 10%
inhibition of growth at 10 µM (A549): < 10%
inhibition of growth at 10 µM (SK-MEL-5): 10.2%
inhibition of growth at 10 µM (NCI-H522): 11%
inhibition of growth at 10 µM (CAKI-1): < 10%
inhibition of growth at 10 µM (T47D): 40%
inhibition of growth at 10 µM (HCT-15): 10%
inhibition of growth at 10 µM (NCI/ADR-RES): < 10%
inhibition of growth at 10 µM (MDA-MB-435): < 10%
inhibition of growth at 10 µM (SF-295): < 10%
inhibition of growth at 10 µM [1]: < 10%
inhibition of growth at 10 µM (OVCAR-5): < 10%
inhibition of growth at 10 µM (DU-145): < 10%
inhibition of growth at 10 µM (HCT-116): 14%
inhibition of growth at 10 µM (RXF 393): 11%
inhibition of growth at 10 µM (Hs-578T): 14.7%
inhibition of growth at 10 µM (UACC-62): 13.8%
inhibition of growth at 10 µM (HL-60(TB)): 12.4%
inhibition of growth at 10 µM (SF-268): 12.3%
inhibition of growth at 10 µM (SNB-19): 21.3%
inhibition of growth at 10 µM (A498): 27.7%
inhibition of growth at 10 µM (SK-OV-3): 12%
inhibition of growth at 10 µM (NCI-H23): < 10%
inhibition of growth at 10 µM (ACHN): < 10%
inhibition of growth at 10 µM (U-251): 14.5%
inhibition of growth at 10 µM (OVCAR-4): 17.8%
inhibition of growth at 10 µM (SNB-75): 21.5%
inhibition of growth at 10 µM (HOP-92): 25.3%
inhibition of growth at 10 µM (UO-31): 10.1%
inhibition of growth at 10 µM (LOX IMVI): < 10%
inhibition of growth at 10 µM (SR): < 10%
inhibition of growth at 10 µM (HT-29): 13.3%
inhibition of growth at 10 µM (MDA-MB-468): 20%
inhibition of growth at 10 µM (CCRF-CEM): 22.2%
inhibition of growth at 10 µM (K562): 25%
inhibition of growth at 10 µM (M14): < 10%
inhibition of growth at 10 µM (MOLT-4): < 10%
inhibition of growth at 10 µM (RPMI-8226): 21.3%
inhibition of growth at 10 µM (IGROV-1): < 10%
inhibition of growth at 10 µM (PC-3): 24.2%
inhibition of growth at 10 µM (SK-MEL-2): < 10%
